Article PMC9774327 (ACS Omega, 2022)
Where a SMILES comes first, the peptide text is derived from it. Bridges are numbered along the chain shown (N, C = ends). Where no end group is shown, it is not given here. [ ]: non-standard residue; d: D form. S5 = C=CCCC[C@](C)(N)C(=O)O

How the values were obtained:
HL-60 cells = assay: NBT reduction assay of VDR-mediated cell differentiation; format: cell-based; settings: 1 μM peptide with 30 nM VD3, 48 h, NBT-positive cells counted
Outline: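 HL-60 cells in RPMI-1640 with 10% heat-inactivated FBS were treated 48 h with VD₃ (30 nM) with or without peptide. Cells were then stained with 1 mg/mL NBT plus 320 nM PMA for 30 min at 37 °C. NBT-positive cells were counted microscopically among more than 200 cells and expressed as a percentage. Data are means ± SD of three independent experiments.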

MCF-7 cells = assay: Confocal microscope observation of intracellular localization; format: cell-based; settings: peptide 1 μM with LysoTracker 70 nM for 2 h, Figure S8
Outline: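 MCF-7 cells grown in RPMI-1640 with 10% heat-inactivated FBS and 1% penicillin/streptomycin, then plated on glass-bottom dishes. They were co-incubated 2 h with peptide and LysoTracker, then stained with Hoechst33342 for 5 min and washed with PBS before confocal imaging.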

[1] = biological target: T1, VDR-mediated transcription in MCF-7 cells expressing the VDR (Homo sapiens, UniProt P11473); assay: Dual-luciferase reporter gene assay of VDR-mediated transcription; format: cell-based; settings: 3 μM peptide, 30 nM calcitriol defined as 100%, 16 h incubation
T1 sequence (P11473 1-427): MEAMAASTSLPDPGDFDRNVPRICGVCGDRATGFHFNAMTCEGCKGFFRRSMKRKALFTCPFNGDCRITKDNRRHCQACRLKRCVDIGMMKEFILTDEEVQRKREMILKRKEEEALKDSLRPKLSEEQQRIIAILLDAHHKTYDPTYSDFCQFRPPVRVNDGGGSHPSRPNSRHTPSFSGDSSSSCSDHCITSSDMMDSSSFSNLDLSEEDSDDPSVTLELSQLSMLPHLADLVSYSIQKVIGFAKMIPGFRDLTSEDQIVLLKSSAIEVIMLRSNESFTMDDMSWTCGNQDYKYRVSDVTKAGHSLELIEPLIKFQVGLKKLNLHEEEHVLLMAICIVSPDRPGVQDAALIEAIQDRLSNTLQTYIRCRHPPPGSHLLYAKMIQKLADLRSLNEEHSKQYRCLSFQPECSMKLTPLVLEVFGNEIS
Outline: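 MCF-7 cells (RPMI-1640, 10% heat-inactivated FBS, 1% penicillin/streptomycin) seeded at 4×10^4 cells/well and cultured 24 h. Cells were co-transfected by lipofection with a VDRE-firefly luciferase reporter and SV40-Renilla luciferase control. After 8 h, test compound was added with 1α,25(OH)₂D₃ (30 nM) for 16 h. Dual-luciferase activity was read in lysates, with 30 nM calcitriol activation set as 100%.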

[2] = biological target: ligand binding domain of rat VDR with a deleted loop region (Ser165–Pro211) (rat) (UniProt P13053); assay: fluorescence polarisation
ligand binding domain of rat VDR with a deleted loop region (Ser165–Pro211) (rat), sequence (P13053 212-423, stated change not applied): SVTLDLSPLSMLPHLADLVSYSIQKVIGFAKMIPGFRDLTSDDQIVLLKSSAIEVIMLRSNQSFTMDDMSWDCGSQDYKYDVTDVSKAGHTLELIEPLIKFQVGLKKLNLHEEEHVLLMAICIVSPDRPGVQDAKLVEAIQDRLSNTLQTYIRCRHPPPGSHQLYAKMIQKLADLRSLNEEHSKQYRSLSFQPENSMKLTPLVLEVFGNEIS

Row | Compound | inhibition of HL-60 cell differentiation at 1 μM (HL-60 cells) | intracellular localization (confocal microscopy) (MCF-7 cells) | % Inhibition at 3 μM of VDR-mediated transcriptional activity [1] | relative value of IC50 (to SRC2-3) [2]
1 | KENALLRYLLDKDGGGRRRRRRRRR-NH2 [Peptide 21] | did not inhibit cell differentiation | – | – | –
2 | CC(C)C[C@H](NC(=O)[C@H](CC(C)C)NC(=O)[C@]1(C)CCCC=CCCC[C@](C)(NC(=O)[C@H](CC(N)=O)NC(=O)[C@H](CCC(=O)O)NC(=O)[C@@H](N)CCCCN)C(=O)N[C@@H](CC(C)C)C(=O)N[C@@H](CC(C)C)C(=O)N[C@@H](CCCNC(=N)N)C(=O)N1)C(=O)N[C@@H](CC(=O)O)C(=O)N[C@@H](CCCCN)C(=O)N[C@@H](CC(=O)O)C(=O)NCC(=O)NCC(=O)NCC(=O)N[C@@H](CCCNC(=N)N)C(=O)N[C@@H](CCCNC(=N)N)C(=O)N[C@@H](CCCNC(=N)N)C(=O)N[C@@H](CCCNC(=N)N)C(=O)N[C@@H](CCCNC(=N)N)C(=O)N[C@@H](CCCNC(=N)N)C(=O)N[C@@H](CCCNC(=N)N)C(=O)N[C@@H](CCCNC(=N)N)C(=O)N[C@@H](CCCNC(=N)N)C(N)=O [Peptide 23] (H-KEN[S5]LLR[S5]LLDKDGGGRRRRRRRRR-NH2; staple 4-8) | – | localized in the endosome | 44.3% | –
3 | CC(C)C[C@H](NC(=O)[C@H](C)NC(=O)[C@H](CC(N)=O)NC(=O)[C@H](CCC(=O)O)NC(=O)[C@@H](N)CCCCN)C(=O)N[C@@H](CC(C)C)C(=O)N[C@@H](CCCNC(=N)N)C(=O)N[C@@]1(C)CCCC=CCCC[C@@](C)(C(=O)N[C@@H](CC(=O)O)C(=O)NCC(=O)NCC(=O)NCC(=O)N[C@@H](CCCNC(=N)N)C(=O)N[C@@H](CCCNC(=N)N)C(=O)N[C@@H](CCCNC(=N)N)C(=O)N[C@@H](CCCNC(=N)N)C(=O)N[C@@H](CCCNC(=N)N)C(=O)N[C@@H](CCCNC(=N)N)C(=O)N[C@@H](CCCNC(=N)N)C(=O)N[C@@H](CCCNC(=N)N)C(=O)N[C@@H](CCCNC(=N)N)C(N)=O)NC(=O)[C@H](CC(=O)O)NC(=O)[C@H](CC(C)C)NC(=O)[C@H](CC(C)C)NC1=O [Peptide 24] | did not inhibit cell differentiation | broadly localized over the entire cell | – | –
4 | SRC2-3 peptide | – | – | – | 1
